From ChEMBL document CHEMBL2331234, “Novel analgesic/anti-inflammatory agents: 1,5-diarylpyrrole nitrooxyalkyl ethers and related compounds as cyclooxygenase-2 inhibiting nitric oxide donors” (J Med Chem, 2013)

How the values were obtained:
Rattus norvegicus [1] = test: Antiinflammatory activity in Sprague-Dawley/Wistar rat assessed as decrease in carrageenan-induced hyperalgesia at 20 mg/kg, po administered 4 hrs after carrageenan-challenge measured after 120 mins (reference value: 31.4 +/- 3.7 g); type: functional
Mus musculus = test: Antinociceptive activity in po dosed Swiss albino mouse assessed as reduction in number of acetic acid-induced writhing counted 5 mins after acetic acid challenge counted for 10 mins; type: functional; details: read-out: MED
Method in brief: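 Male Swiss albino mice (23-25 g) dosed orally, then given 0.6% acetic acid (10 mL/kg) ip. Stretching movements counted for 10 min, starting 5 min after the acetic acid. Control group received CMC. At least 7 mice/group; mean ± SEM, ANOVA with Fisher's PLSD.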

J774 = test: Selectivity index, ratio of IC50 for COX1 in mouse J774 cells […]; type: cell-based
[2] = target: T1, Prostaglandin G/H synthase 2 (Homo sapiens) (UniProt P35354); test: (§1) Inhibition of COX2 in human whole blood assessed as reduction in LPS-induced PGE2 generation pre-treated prior to LPS-challenge
T1 sequence (whole entry): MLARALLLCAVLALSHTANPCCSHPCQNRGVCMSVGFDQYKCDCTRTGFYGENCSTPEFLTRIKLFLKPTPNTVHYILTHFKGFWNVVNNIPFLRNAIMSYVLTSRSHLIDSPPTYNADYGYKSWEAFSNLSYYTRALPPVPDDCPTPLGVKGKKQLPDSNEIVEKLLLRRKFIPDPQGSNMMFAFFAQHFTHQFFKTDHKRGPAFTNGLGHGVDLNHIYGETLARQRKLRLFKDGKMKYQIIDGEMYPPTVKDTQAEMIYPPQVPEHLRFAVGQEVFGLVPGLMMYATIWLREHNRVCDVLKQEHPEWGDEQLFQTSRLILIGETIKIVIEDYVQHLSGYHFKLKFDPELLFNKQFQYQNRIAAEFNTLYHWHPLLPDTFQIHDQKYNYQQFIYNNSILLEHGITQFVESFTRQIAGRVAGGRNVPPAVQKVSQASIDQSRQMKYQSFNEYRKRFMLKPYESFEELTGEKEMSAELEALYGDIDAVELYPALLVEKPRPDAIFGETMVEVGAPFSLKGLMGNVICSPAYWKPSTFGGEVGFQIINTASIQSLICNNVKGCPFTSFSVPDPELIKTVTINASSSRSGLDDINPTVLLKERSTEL
Method in brief: (§2)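 Heparinized whole blood came from three healthy volunteers pretreated with aspirin 300 mg 48 h before sampling to suppress platelet COX-1. Compounds in DMSO were added at 0.1-300 µM final. Blood was incubated with LPS 10 µg/mL for 24 h at 37 °C. Plasma PGE2 was measured by RIA.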

[3] = target: T2, Prostaglandin G/H synthase 2 (Homo sapiens, UniProt P35354); test: as §1; method in brief: as §2
T2 sequence (P35354 whole entry): T1 sequence (whole entry)

Rattus norvegicus [4] = test: Antiinflammatory activity in Sprague-Dawley/Wistar osteoarthritis model rat assessed as decrease in monoiodoacetate-induced hyperalgesia at 20 mg/kg, po bid for 14 days administered from day of monoiodoacetate-challenge followed by additional compound treatment after 30 mins […] by paw pressure test (reference value: 30.4 +/- 3.1 g); type: functional

With Cc1c(CCOCCO[N+](=O)[O-])cc(-c2ccc(S(C)(=O)=O)cc2)n1-c1ccc(F)cc1 as the molecule, how does the Activity (Rattus norvegicus [1]) read?
Its Activity is 43.8 g.

And the minimal effective dose (Mus musculus)?
Its minimal effective dose is 10 mg/kg.

What about the Ratio IC50 (J774) of the same molecule?
Its Ratio IC50 is > 714.

And the IC80 [2]?
Its IC80 is 2.26 µM.

And the inhibition [2]?
Its inhibition is “Dose-dependent effect”.

And the IC50 [3]?
The IC50 was 0.64 µM.

And the Activity (Rattus norvegicus [4])?
Its Activity is 45.1 g.
